Screens deposited in PubChem BioAssay by The Scripps Research Institute Molecular Screening Center.
CHO-K1 Ca antag – M1 antagonist counterscreen hit in parental CHO-K1 cells; actives 0.6% (n = 360,000); inhibition, % at 3 µM; ATP-induced calcium, Fluo-8 fluorescence;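 active means inhibition above a per-plate cutoff, the plate's mean sample inhibition plus 3 SD, cut at about 24% in these data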;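 further: 0% = DMSO plus EC80 ATP and 100% = DMSO alone without ATP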
TRPML3 ag – activates the human TRPML3 channel; HEK293 TRPML3-YFP, Fluo-8 calcium fluorescence; 100% = the carbachol control signal; activation, % at 3 µM; actives 0.29% (n = 220,000); AID 1448;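 active means activation above its plate's cutoff, the mean activation of the plate's test wells plus 3 SD, cut at about 12% in these data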;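 further: 0% = DMSO only wells and 100% = carbachol wells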
Target sequence (Q8TDD5 whole entry, looked up): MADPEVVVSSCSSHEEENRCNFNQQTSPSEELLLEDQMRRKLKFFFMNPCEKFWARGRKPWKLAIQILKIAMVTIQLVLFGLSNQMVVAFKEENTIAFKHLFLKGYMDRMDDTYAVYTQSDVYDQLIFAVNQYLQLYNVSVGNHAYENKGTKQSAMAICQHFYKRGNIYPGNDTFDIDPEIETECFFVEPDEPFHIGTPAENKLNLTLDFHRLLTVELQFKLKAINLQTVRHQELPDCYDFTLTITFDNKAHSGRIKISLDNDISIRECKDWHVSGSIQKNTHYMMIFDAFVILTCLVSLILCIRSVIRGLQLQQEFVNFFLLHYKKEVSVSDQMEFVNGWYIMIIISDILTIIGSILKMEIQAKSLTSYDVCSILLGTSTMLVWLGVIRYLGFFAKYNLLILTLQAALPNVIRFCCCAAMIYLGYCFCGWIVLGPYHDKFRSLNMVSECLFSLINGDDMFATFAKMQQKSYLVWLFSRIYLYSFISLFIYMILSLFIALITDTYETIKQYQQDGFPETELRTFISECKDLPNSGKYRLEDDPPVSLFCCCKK
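Test system: TRPML3-YFP stable HEK293 cells. Doses: single point at 3 µM. Incubation: dye loading 1 h 37 °C then 30 min ambient, 125 s read. Signal: Fluo-8 calcium dye fluorescence, ex 470-495, em 515-575 nm. Measure: percent activation from peak-to-basal fluorescence ratio, scaled between DMSO and carbachol.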
TRPN1 ag – zebrafish TRPN1 (NompC) channel agonism. HEK293 zebrafish TRPN1-YFP, Fluo-8 calcium fluorescence; 100% = response to 87 µM carbachol. activation, % at 3 µM. actives 0.18% (n = 220,000);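 active means activation above its plate's cutoff, the mean activation of test wells on that plate plus 3 SD, cut at about 19% in these data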;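 further: 0% = DMSO alone and 100% = 87 µM carbachol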
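Material – zebrafish TRPN1-YFP in HEK293 cells · Doses – 3 µM single point · Schedule – dye 1 h 37 °C plus 30 min RT · Signal – Fluo-8 calcium fluorescence, excitation 470-495 nm, emission 515-575 nm · Read-out – % activation versus carbachol response · Control set – carbachol high, DMSO low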
CHO-K1 Ca ag – nonselective activator or artifact in parental CHO-K1 cells; actives 0.48% (n = 360,000); AID 602248; Fluo-8 calcium fluorescence; scaled to maximal ATP response, vehicle zero; activation, % at 3 µM; in the data active means activation above about 15%;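 further: untransfected CHO-K1 host cells lacking M1 receptor as counterscreen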
M1 PAM parental – nonselective activator or artifact in parental CHO-K1 calcium assay | ATP EC20, Fluo-8 calcium fluorescence; 0% at ATP EC20, 100% at ATP max | AID 602247 | actives 0.02% (n = 360,000) | activation, % at 3 µM;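 active means activation above the run cutoff, the mean activation of all test compounds plus 3 SD, cut at about 40% in these data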;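 further: peak over basal fluorescence ratio in a 140 s read after ATP addition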
Active calls of the source: *; · = no result shown. A selection: hits, their analogues and other compounds. The true share with any hit is near 1.2%.

SMILES	CHO-K1 Ca antag	TRPML3 ag	TRPN1 ag	CHO-K1 Ca ag	M1 PAM parental
CCOC(=O)N1CCC(N2C(=O)c3ccccc3C2Nc2cccnc2)CC1 (centres undefined)	4	0	1	0	0
O=C(c1ccc(F)cc1)C1CCN(Cc2ccccc2)CC1	7	·	·	16*	4
C=CCn1c(COc2ccc(CC)cc2)nnc1SC/C(O)=C(\C#N)c1nc2ccccc2[nH]1	26*	-1	0	0	-8
COc1cc2cc(C(=O)NCCc3c[nH]c4ccccc34)c(N)nc2cc1OC	22	·	·	19*	-10
COc1ccc(-c2ccnc3nc(N4CCOCC4)nn23)cc1	24*	0	-1	0	-7
CC(C)c1ccc2oc(-c3cc(N)ccc3O)nc2c1	24*	1	1	0	-6
CN(C)c1ccc(-c2csc(C(O)c3ccc(F)cc3)n2)cc1 (centres undefined)	-2	·	·	23*	1
OC1CCC(Nc2ccn3nc(-c4cccc(OCc5ccccc5)c4)cc3n2)CC1 (centres undefined)	29*	·	·	5	-7
O=C1CN(S(=O)(=O)c2ccccc2)c2ccccc2N1	1	1	0	5	-8
CCCn1nnc(NC(=O)/C=C/c2ccc(C(C)C)cc2)n1	60*	0	1	0	-11
CCOC(=O)Cc1csc(NC(=O)C(C)c2ccc([N+](=O)[O-])cc2)n1 (centres undefined)	-7	16*	22*	13	21
CSc1nsc(/C=C/Nc2ccc(Cl)cc2)c1C#N	3	6	1	1	0
Cc1cn([C@H]2C[C@H](O)[C@@H](CCC(=O)NCc3ccco3)O2)c(=O)[nH]c1=O	-19	·	·	0	11
O=C(/C=C/[C@H]1O[C@@H](n2ccc(=O)[nH]c2=O)[C@H](O)[C@@H]1O)NCc1ccccc1	6	·	·	0	-10
CN(Cc1ccc(Cl)c(Cl)c1)C(c1cc2ccccc2o1)c1nnnn1C(C)(C)C (centres undefined)	-19	·	·	0	23
CCCNC(=O)C1(C)CCN(C(=O)c2sccc2C)C1 (centres undefined)	7	·	·	0	6
Cc1cc(=O)[nH]c(=S)n1-c1ccccc1	-31	1	1	0	23
O=c1oc2cc(O)ccc2cc1-c1nc2c(s1)CCc1ccccc1-2	9	8	25*	10	10
CN(c1ccc(OCC(=O)OCC(=O)Nc2ccccc2)cc1)S(=O)(=O)c1cccs1	-3	4	5	10	10
CCC(C)c1ccc(O)c(NC(=S)NC(=O)c2cccs2)c1 (centres undefined)	-7	·	·	0	-8
O=C1N[C@@H](c2ccccc2)COC(=O)[C@H](Cc2ccc(F)cc2)C/C=C\C[C@H]1CC(=O)N(CCO)Cc1ccccc1	-9	·	·	0	12
CC1=C(C(=O)N2CCCCCC2)CC(CC(=O)NCCCCc2ccccc2)C(=O)N1CCC1=CCCCC1 (centres undefined)	-25	·	·	6	8
CS(=O)(=O)N1CCC(C(=O)N2CCN(c3ccccc3F)CC2)CC1	-1	1	2	17*	19
Cc1ccc(NC(=O)CSc2nn(-c3ccccc3)c(=S)s2)cc1S(=O)(=O)N(C)C	29*	1	0	13	-5
O=C1Nc2ccccc2CN2C(=O)c3cc(Cl)ccc3NC(=O)C12 (centres undefined)	-18	·	·	2	20
SMILES	CHO-K1 Ca antag	TRPML3 ag	TRPN1 ag	CHO-K1 Ca ag	M1 PAM parental
CCN1C(=O)[C@H]2[C@@H](c3ccc(C)cc3)N[C@]3(CCCN(Cc4ccc(F)cc4)C3=O)[C@H]2C1=O	25*	·	·	-1	-12
CN(CC(=O)NC1CCCc2ccccc21)C1CCCCC1 (centres undefined)	-18	1	-1	1	12
Cn1nnnc1SCC(=O)c1ccc(Br)s1	-4	0	1	0	-8
CC(C)n1c(NCc2ccccc2O)nc2ccccc21	1	·	·	23*	17
c1ccc(Nc2ccccc2Nc2ccccn2)nc1	-13	68*	88*	1	-3
COc1ccc(-n2cccc2C=O)cc1	-9	1	1	1	26
O=C(Nc1ccccc1)Nc1ccc2snnc2c1	21	11	21*	14	5
CNc1nc(Nc2ccc(C)cc2C)c2sccc2n1	11	·	·	6	-2
CN1CCN(C(CNC(=O)C(=O)NC2CCCC2)c2ccc(F)cc2)CC1 (centres undefined)	53*	·	·	0	-3
O=C(NCc1ccco1)c1ccc2sc([C@@H]3O[C@H](CO)[C@H](O)[C@H](O)[C@H]3O)nc2c1	-1	·	·	0	6
Cc1cn([C@@H](CCCCNC(=O)OC(C)(C)C)C(=O)NCCCCCCCCCCC(=O)N2CCN(C(=O)OC(C)(C)C)CC2)nn1	4	·	·	16*	-5
C=CCNc1nc(Cl)nc(Nc2ccc([N+](=O)[O-])cc2)n1	20	0	0	-1	-12
Cc1ccc(O)c(NC(=O)c2ccc3c(c2)C(=O)N(Cc2cccnc2)C3=O)c1	33*	·	·	9	-25
COC(=O)C1=CN(Cc2ccccc2)C=C(C(=O)OC)C1c1ccc(O)c(OC)c1	25*	·	·	0	-24
CCN1CCN(c2ccc(S(=O)(=O)N3CCCCC3)cc2NC(=O)Cc2ccc(Cl)c(Cl)c2)CC1	29*	·	·	18*	0
CCOc1ccc(CCNC(=O)COC(=O)c2cccc(S(=O)(=O)N(C)C)c2)cc1OCC	44*	·	·	1	15
COc1ccc(OC)c(-c2c3cc(O)c(=O)cc-3oc3cc(O)c(O)cc23)c1	32*	3	7	72*	-8
CCOC(=O)[C@]12CCC=C1N(Cc1ccco1)C(=O)[C@H](CC(=O)N1CCN(C(=O)c3ccco3)CC1)C2	-9	·	·	0	3
Cc1occc(=O)c1OC(=O)Nc1ccc(Cl)c(Cl)c1	29*	4	4	12	6
CCCC(=O)NC(=S)N1CCN(c2ccc([N+](=O)[O-])cc2)CC1	25*	0	-1	0	-11
CCN(CC)C1=CC2=CC(=C(C#N)C#N)CCC2CC1 (centres undefined)	67*	298*	332*	99*	-14
N#Cc1c(C(F)(F)F)cc(-c2ccco2)nc1SCc1ccccn1	18	3	2	18*	1
CC1CCCC(NC(=O)CSc2ncccn2)C1C (centres undefined)	27*	·	·	-1	-23
C[C@@H]1CN([C@H](C)CO)C(=O)c2cc(Br)cnc2O[C@@H]1CN(C)Cc1ccc(F)cc1	4	·	·	-1	-9
CCCOc1ccc(C(=O)NNC(=S)NC(=O)c2cccs2)cc1	44*	·	·	87*	-29
CCNc1nc(NC(C)C)nc(NS(=O)(=O)c2ccc(N)cc2)n1	27*	1	-1	0	-5
CC1=C(C(=O)N(C(C)C)C(C)C)CC(CC(=O)NCc2ccco2)C(=O)N1Cc1ccc(C(C)(C)C)cc1 (centres undefined)	-17	·	·	-1	4
